Test results taken from ChEMBL document CHEMBL5357070, “Nicotinamide Phosphoribosyltransferase Positive Allosteric Modulators Attenuate Neuronal Oxidative Stress” (ACS Med Chem Lett, 2024).
Active and inactive are the calls of the source. The rule behind the calls is not given here.

Key:
[1] = target: T1, Nicotinamide phosphoribosyltransferase (Homo sapiens, UniProt P43490); experiment: Positive allosteric modulator activity at human C-terminal his 6 tagged NAMPT using NAM and PRPP as substrate by coupled enzymatic analysis
Target sequence in this assay (P43490 whole entry): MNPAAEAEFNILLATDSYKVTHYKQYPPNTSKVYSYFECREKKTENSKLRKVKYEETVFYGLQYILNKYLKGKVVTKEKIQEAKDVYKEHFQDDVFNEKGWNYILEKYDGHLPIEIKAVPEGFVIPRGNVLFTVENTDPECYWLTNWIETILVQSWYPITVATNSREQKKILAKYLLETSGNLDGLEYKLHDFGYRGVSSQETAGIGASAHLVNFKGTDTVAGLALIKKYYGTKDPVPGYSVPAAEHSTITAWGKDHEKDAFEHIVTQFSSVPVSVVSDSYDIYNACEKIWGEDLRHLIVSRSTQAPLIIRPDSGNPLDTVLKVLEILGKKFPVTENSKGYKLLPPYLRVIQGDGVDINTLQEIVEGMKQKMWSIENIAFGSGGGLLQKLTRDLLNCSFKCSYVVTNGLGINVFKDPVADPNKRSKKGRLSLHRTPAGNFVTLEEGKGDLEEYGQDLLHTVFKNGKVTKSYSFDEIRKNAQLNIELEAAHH

[2] = target: T1, Nicotinamide phosphoribosyltransferase; experiment: Positive allosteric modulator activity at C-terminal his 6 tagged NAMPT in human THP-1 cells assessed as increase in NAD+ level at 30 uM incubated for 24 hrs by NAD-glo assay relative to control; type: cell-based
Procedure, shortened: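 THP-1 cells in RPMI 1640 with 10% heat-inactivated FBS, seeded at 37,500 cells/well (low passage). Held 1.5 h at 37 °C, 5% CO2, then treated with compound in DMSO (final ≤1%) for 24 h. NAD+ measured by NAD+/NADH-Glo luminescence. Three separate experiments per concentration.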
Target sequence in this assay (P43490 whole entry, looked up): as the sequence (P43490 whole entry) above

HT-22 [3] = experiment: Inhibition of oxidative stress in HT-22 cells assessed as fold reduction in […] induced ROS level at 0.3 uM measured after 18 to 24 hrs by MitoSOX red dye based flow cytometry analysis; type: functional, Mus musculus; settings: time 18-24 hrs
Procedure, shortened: (§1)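 HT22 mouse hippocampal neuronal cells (passage 12-50) grown in DMEM with 10% FBS, seeded at 3,000-5,000 cells/well on poly D-lysine-coated wells and left overnight. Cells were pretreated with compound in matched DMSO/PBS vehicle for 18-24 h, then stressed with recombinant mouse TNFα for a further 18-24 h. Staining in PBS used 1 μM calcein-AM, 5 μM MitoSOX and 10 μg/mL Hoechst for 30-45 min. Mitochondrial ROS was read as MitoSOX mean intensity on a Celigo imaging cytometer and given as fold-change over vehicle. Each run had ≥3 intraplate replicates, and the assay was repeated in ≥3 separate experiments.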

HT-22 [4] = experiment: Inhibition of oxidative stress in HT-22 cells assessed as fold reduction in […] induced ROS level at 2.5 uM measured after 18 to 24 hrs by MitoSOX red dye based flow cytometry analysis; type: functional, Mus musculus; settings: time 18-24 hrs; procedure, shortened: as §1
HT-22 [5] = experiment: Inhibition of oxidative stress in HT-22 cells assessed as fold reduction in […] induced ROS level at 40 uM measured after 18 to 24 hrs by MitoSOX red dye based flow cytometry analysis; type: functional, Mus musculus; settings: time 18-24 hrs; procedure, shortened: as §1
HT-22 [6] = experiment: Inhibition of oxidative stress in HT-22 cells assessed as fold reduction in […] induced ROS level at 5.0 uM measured after 18 to 24 hrs by MitoSOX red dye based flow cytometry analysis; type: functional, Mus musculus; settings: time 18-24 hrs; procedure, shortened: as §1
HT-22 [7] = experiment: Inhibition of oxidative stress in HT-22 cells assessed as reduction in […] induced ROS level at 20 to 40 uM measured after 18 to 24 hrs by MitoSOX red dye based flow cytometry analysis; type: functional, cell-based; settings: Mus musculus, dose 20-40 µM, time 18-24 hrs
Procedure, shortened: (§2)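 HT22 mouse hippocampal neuronal cells (passage 12-50) seeded at 3,000-5,000 cells/well on poly D-lysine-coated wells and incubated overnight. Cells pretreated with compound (DMSO stocks, matched vehicle) for 18-24 h, then exposed to glutamate or mouse TNFα for 18-24 h. Stained in PBS with 1 μM calcein-AM, 5 μM MitoSOX and 10 μg/mL Hoechst for 30-45 min. Imaging cytometry; MitoSOX mean intensity expressed as fold over vehicle. At least three experiments, each with at least triplicate wells.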

HT-22 [8] = experiment: Neuroprotective activity against glutamate induced excitotoxicity in HT-22 cells assessed as decrease in ROS activity measured after 18 to 24 hrs MitoSOX red dye based flow cytometry analysis; type: functional, cell-based; settings: Mus musculus, dose 1.25-40 µM, time 18-24 hrs; procedure, shortened: as §2
HT-22 [9] = experiment: Neuroprotective activity against glutamate induced excitotoxicity in HT-22 cells assessed as decrease in ROS activity at 20 to 40 uM measured after 18 to 24 hrs by MitoSOX red dye based flow cytometry analysis; type: functional, cell-based; settings: Mus musculus, dose 20-40 µM, time 18-24 hrs; procedure, shortened: as §2

Question: `COc1ccc(CN(CCC2(C(C)C)CCOC(C)(C)C2)C(=O)c2ccco2)c(C(F)(F)F)c1` (stereo not given) was tested. Which EC50 [1] did it give?
Answer: Not Active

Question: With `CC(C)C1(CCN(Cc2ccc(OC(F)(F)F)cc2)C(=O)c2ccco2)CCOC(C)(C)C1` (stereo not given) as the molecule, how does the EC50 [1] read?
Answer: Not Active

Question: For `COc1ccc(CN(CCC2(C(C)C)CCOC(C)(C)C2)C(=O)c2ccco2)cc1` (stereo not given), which Activity [2] is on record?
Answer: 18%

Question: And the “fold change (FC)” value (HT-22 [3])?
Answer: 1.434

Question: And the “fold change (FC)” value (HT-22 [4])?
Answer: 1.425

Question: And the “fold change (FC)” value (HT-22 [5])?
Answer: 1.133

Question: Which EC50 [1] does the source give for `COc1ccc(CN(CCC2(C(C)C)CCOC(C)(C)C2)C(=O)c2cnc[nH]2)cc1` (stereo not given) here?
Answer: > 8 µM

Question: Which EC50 ([1]; read-out: EC50) does the source give for `COc1ccc(CN(CCC2(C(C)C)CCOC(C)(C)C2)C(=O)c2ccc(Br)s2)cc1` (stereo not given) here?
Answer: 12.8 µM

Question: Which EC50 ([1]; read-out: EC50) does the source give for `CC(C)C1(CCN(Cc2ccc(N(C)C)cc2)C(=O)c2ccco2)CCOC(C)(C)C1` (stereo not given) here?
Answer: 3.29 µM

Question: What about the Activity ([2]; filed as positive allosteric modulator) of the same molecule?
Answer: 88%

Question: What about the “fold change (FC)” value (HT-22 [4]) of the same molecule?
Answer: 1.247

Question: And the “fold change (FC)” value (HT-22 [6])?
Answer: 1.287

Question: What about the inhibition (HT-22 [7]) of the same molecule?
Answer: Active

Question: And the Activity (HT-22 [8])?
Answer: Dose-Dependent Effect

Question: What about the Activity (HT-22 [9]) of the same molecule?
Answer: Active

Question: For `COc1ccc(CN(CCC2(C(C)C)CCOC(C)(C)C2)C(=O)c2cncnc2)cc1` (stereo not given), which EC50 [1] is on record?
Answer: Not Active

Question: With `COc1ccc(CNCCC2CCOCC2)cc1` as the molecule, how does the EC50 [1] read?
Answer: Not Active

Question: `COc1ccc(CNC(=O)c2ccco2)cc1` was tested. Which EC50 [1] did it give?
Answer: Not Active

Question: What does the source list for `O=C(NCc1ccncc1)Nc1ccc(S(=O)(=O)N2CC3CCC(C2)O3)cc1`?
Answer: fold change (FC) (HT-22 [3]): 1.26; fold change (FC) (HT-22 [6]): 1.348
